Laboratory results reported in ChEMBL document CHEMBL1137220, “2-(2-(dimethylaminomethyl)phenoxy)-5-iodophenylamine: an improved serotonin transporter imaging agent” (J Med Chem, 2004).
Several values for one entry are separate records, joined by “and”; a condition that tells them apart may be missing. Equal values may be shown once.

Legend:
[1] = Regional brain distribution in rat cortex was determined after 120 min of intravenous administration of the compound; [125I]- is used as radioactive isotope; format: ADME; conditions: in vivo, 2 h
Method in brief: (§1)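 Rats, three per group, injected with 10 μCi tracer in 0.2 mL saline via the femoral vein under ether anesthesia and killed by cardiac excision at the stated time. Cortex (frontal plus occipital), striatum, hippocampus, cerebellum and hypothalamus were dissected, weighed and gamma-counted. Values are % dose/g, calculated by comparison with counts of a 100-fold diluted aliquot of the injected dose.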

[2] = Regional brain distribution in rat cortex was determined after 11 hours of intravenous administration of the compound; [125I]- is used as radioactive isotope; format: ADME; conditions: in vivo; method in brief: as §1
[3] = Regional brain distribution in rat cortex was determined after 24-hours of intravenous administration of the compound; [125I]- is used as radioactive isotope; format: ADME; conditions: in vivo; method in brief: as §1
[4] = Distribution ratio in striatum and cerebellum was determined after 6 hrs of intravenous administration of the compound; [125I]- is used as radioactive isotope; format: ADME, tissue-based; conditions: rat
Method in brief: (§2)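 Rats, three per group, given 10 μCi tracer in 0.2 mL saline into the femoral vein under ether anesthesia, then killed by cardiac excision at the stated time. Brain regions were dissected, weighed and counted. Percent dose/g was calculated against a 1% diluted aliquot of the injected dose. The ratio is (region − cerebellum)/cerebellum on a % dose/g basis, with cerebellum as background.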

[5] = Distribution ratio in striatum and cerebellum was determined after 11 hrs of intravenous administration of the compound; [125I]- is used as radioactive isotope; format: ADME, tissue-based; conditions: rat; method in brief: as §2
[6] = Distribution ratio in hippocampus and cerebellum was determined after 30 min of intravenous administration of the compound; [125I]- is used as radioactive isotope; format: ADME, tissue-based; conditions: rat, 0.5 h
Method in brief: (§3)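 After femoral-vein injection of 10 μCi [¹²⁵I] tracer in 0.2 mL saline under ether anaesthesia (three rats per group), brain regions were dissected, weighed and counted: cortex (frontal plus occipital), hippocampus, hypothalamus and cerebellum. %dose/g was calculated against a diluted injected-dose standard. Ratio = (region − cerebellum)/cerebellum on a %dose/g basis, with cerebellum as the background region.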

[7] = Distribution ratio in hypothalamus and cerebellum was determined after 2 min of intravenous administration of the compound; [125I]- is used as radioactive isotope; format: ADME, tissue-based; conditions: rat; method in brief: as §3
[8] = Distribution ratio in hippocampus and cerebellum was determined after 240 min of intravenous administration of the compound; [125I]- is used as radioactive isotope; format: ADME, tissue-based; conditions: rat, 4 h; method in brief: as §3
[9] = Distribution ratio in hypothalamus and cerebellum was determined after 120 min of intravenous administration of the compound; [125I]- is used as radioactive isotope; format: ADME, tissue-based; conditions: rat, 2 h; method in brief: as §3
[10] = Regional brain distribution in rat cerebellum was determined after 6 hours of intravenous administration of the compound; [125I]- is used as radioactive isotope; format: ADME, tissue-based; conditions: in vivo; method in brief: as §1
[11] = Regional brain distribution in rat hippocampus was determined after 30 min of intravenous administration of the compound; [125I]- is used as radioactive isotope; format: ADME, tissue-based; conditions: in vivo, 0.5 h; method in brief: as §1
[12] = Regional brain distribution in rat striatum was determined after 120 min of intravenous administration of the compound; [125I]- is used as radioactive isotope; format: ADME, tissue-based; conditions: in vivo, 2 h; method in brief: as §1
[13] = Regional brain distribution in rat hippocampus was determined after 240 min of intravenous administration of the compound; [125I]- is used as radioactive isotope; format: ADME, tissue-based; conditions: in vivo, 4 h; method in brief: as §1
[14] = Biodistribution in rat lung was determined after 2 min of intravenous administration of the compound; [125I]- is used as radioactive isotope; format: ADME, organism-based; conditions: in vivo
Method in brief: (§4)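 Rats under ether anesthesia, three per group, received 10 μCi tracer in 0.2 mL saline into the femoral vein. They were killed by cardiac excision under ether at each time point. Organs were removed, weighed and counted. Percent dose per organ was calculated against a 1%-of-injected-dose standard counted at the same time.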

[15] = Biodistribution in rat skin was determined after 2 min of intravenous administration of the compound; [125I]- is used as radioactive isotope; format: ADME, organism-based, Zone of skin; conditions: in vivo
Method in brief: (§5)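 Rats, three per group, under ether anaesthesia, received 10 μCi of [¹²⁵I]-labelled tracer in 0.2 mL saline into the femoral vein. They were killed by cardiac excision under ether at each time point. Organs were removed, weighed and counted. Percent dose per organ was calculated against counts of a 1% aliquot of the injected dose (100-fold diluted) counted at the same time.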

[16] = Biodistribution in rat liver was determined after 2 min of intravenous administration of the compound; [125I]- is used as radioactive isotope; format: ADME, organism-based; conditions: in vivo; method in brief: as §4
[17] = Biodistribution in rat lung was determined after 30 min of intravenous administration of the compound; [125I]- is used as radioactive isotope; format: ADME, organism-based; conditions: in vivo, 0.5 h; method in brief: as §4
[18] = Biodistribution in rat skin was determined after 30 min of intravenous administration of the compound; [125I]- is used as radioactive isotope; format: ADME, organism-based, Zone of skin; conditions: in vivo, 0.5 h; method in brief: as §5
[19] = Biodistribution in rat spleen was determined after 11 hours of intravenous administration of the compound; [125I]- is used as radioactive isotope; format: ADME, organism-based; conditions: in vivo; method in brief: as §5
[20] = Biodistribution in rat lung was determined after 6 hours of intravenous administration of the compound; [125I]- is used as radioactive isotope; format: ADME, organism-based; conditions: in vivo; method in brief: as §4
[21] = Biodistribution in rat muscle was determined after 2 min of intravenous administration of the compound; [125I]- is used as radioactive isotope; format: ADME, organism-based, Muscle tissue; conditions: in vivo; method in brief: as §5
[22] = Biodistribution in rat skin was determined after 6 hours of intravenous administration of the compound; [125I]- is used as radioactive isotope; format: ADME, organism-based, Zone of skin; conditions: in vivo; method in brief: as §5
[23] = Biodistribution in rat brain was determined after 240 min of intravenous administration of the compound; [125I]- is used as radioactive isotope; format: ADME, organism-based; conditions: in vivo, 4 h; method in brief: as §4
[24] = Biodistribution in rat brain was determined after 6 hours of intravenous administration of the compound; [125I]- is used as radioactive isotope; format: ADME, organism-based; conditions: in vivo; method in brief: as §4
[25] = Biodistribution in rat heart was determined after 120 min of intravenous administration of the compound; [125I]- is used as radioactive isotope; format: ADME, organism-based; conditions: in vivo, 2 h; method in brief: as §4
[26] = Biodistribution in rat thyroid was determined after 2 min of intravenous administration of the compound; [125I]- is used as radioactive isotope; format: ADME, organism-based, Thyroid gland; conditions: in vivo; method in brief: as §5
[27] = Biodistribution in rat spleen was determined after 120 min of intravenous administration of the compound; [125I]- is used as radioactive isotope; format: ADME, organism-based; conditions: in vivo, 2 h; method in brief: as §5
[28] = Biodistribution in rat spleen was determined after 6 hours of intravenous administration of the compound; [125I]- is used as radioactive isotope; format: ADME, organism-based; conditions: in vivo; method in brief: as §5
[29] = Biodistribution in rat lung was determined after 24 hours of intravenous administration of the compound; [125I]- is used as radioactive isotope; format: ADME, organism-based; conditions: in vivo; method in brief: as §4
[30] = Biodistribution in rat thyroid was determined after 60 min of intravenous administration of the compound; [125I]- is used as radioactive isotope; format: ADME, organism-based, Thyroid gland; conditions: in vivo, 1 h; method in brief: as §5
[31] = target: Sodium-dependent serotonin transporter (Homo sapiens, UniProt P31645); experiment: Binding affinity for serotonin transporter expressed in […] cells; format: cell-based
Method in brief: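 Membranes from confluent pig kidney LLC-PK₁ cells stably expressing the respective transporter, homogenized and pelleted, 30–40 μg protein. Incubated with 0.4 nM [¹²⁵I]IPT or [¹²⁵I]IDAM and 8–10 competitor concentrations (10⁻¹⁰ to 10⁻⁵ M) in 50 mM Tris-HCl pH 7.4, 120 mM NaCl, 0.1% BSA, 1 h at room temperature. Nonspecific binding was defined with 10 μM CFT for IPT and 1 μM IDAM for IDAM. Filtration, gamma counting, nonlinear regression for Ki.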

Chain of Sodium-dependent serotonin transporter (P31645 whole entry): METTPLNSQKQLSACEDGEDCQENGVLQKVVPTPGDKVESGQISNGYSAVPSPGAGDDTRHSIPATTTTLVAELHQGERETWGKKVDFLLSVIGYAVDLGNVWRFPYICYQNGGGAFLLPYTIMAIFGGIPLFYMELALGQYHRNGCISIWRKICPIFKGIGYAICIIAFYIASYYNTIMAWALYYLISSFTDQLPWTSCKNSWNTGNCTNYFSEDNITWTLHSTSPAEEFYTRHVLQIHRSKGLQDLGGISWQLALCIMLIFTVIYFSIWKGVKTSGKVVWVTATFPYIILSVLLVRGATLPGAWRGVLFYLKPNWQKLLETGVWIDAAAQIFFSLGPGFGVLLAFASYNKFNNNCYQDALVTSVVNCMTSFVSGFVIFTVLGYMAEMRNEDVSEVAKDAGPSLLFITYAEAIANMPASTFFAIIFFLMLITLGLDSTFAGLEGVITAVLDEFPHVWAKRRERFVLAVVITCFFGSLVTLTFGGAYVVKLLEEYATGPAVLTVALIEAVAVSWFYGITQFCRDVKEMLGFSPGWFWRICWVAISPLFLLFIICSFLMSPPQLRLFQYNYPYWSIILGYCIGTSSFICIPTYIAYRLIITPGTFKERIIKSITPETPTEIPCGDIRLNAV

## CN(C)Cc1ccccc1Oc1ccc(I)cc1N
[1]
  Dose/g: 0.51%
[2]
  Dose/g: 0.01%
[3]
  Dose/g: 0.004%
[4]
  Dose/g: 1.56%
[5]
  Dose/g: 0.14%
[6]
  Dose/g: 0.68%
[7]
  Dose/g: 0.24%
[8]
  Dose/g: 2.47%
[9]
  Dose/g: 3.49%
[10]
  Dose/g: 0.027%
[11]
  Dose/g: 1.06%
[12]
  Dose/g: 0.72%
[13]
  Dose/g: 0.2%
[14]
  Dose: 17.2%
[15]
  Dose: 4.45%
[16]
  Dose: 5.71%
[17]
  Dose: 3.56%
[18]
  Dose: 11.3%
[19]
  Dose: 0.09%
[20]
  Dose: 0.25%
[21]
  Dose: 25.9%
[22]
  Dose: 15.5%
[23]
  Dose: 0.33%
[24]
  Dose: 0.11%
[25]
  Dose: 0.13%
[26]
  Dose: 0.1%
[27]
  Dose: 0.27%
[28]
  Dose: 0.11% and 0.05%
[29]
  Dose: 0.04%
[30]
  Dose: 0.41%
[31]
  Ki: 0.37 nM
